Data published in ChEMBL document CHEMBL3272292, “2-(2-Aminoethylamino)-1,2-diphenylethanol derivatives, a new class of topical antiinflammatory agents” (1977).

Experiments:
Type in all cases: functional
Rattus norvegicus [1] = test: Antiinflammatory activity in immature rat assessed as inhibition of cantharidin-induced inflammation at 200 ug administered topically to outer surface of ear after 72 hrs relative to control
How it was run: (§1)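 Test compounds applied topically to outer ear surface together with cantharidin, groups of 8-10 immature rats (50-60 g). Controls: vehicle-only group and cantharidin-only group. […] Significance vs irritant group by Student's t test or Fieller's theorem.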

Rattus norvegicus [2] = test: Antiinflammatory activity in immature rat assessed as inhibition of cantharidin-induced inflammation at 400 ug administered topically to outer surface of ear after 72 hrs relative to control; how it was run: as §1
Rattus norvegicus [3] = test: Antiinflammatory activity in immature rat assessed as inhibition of cantharidin-induced inflammation at 800 ug administered topically to outer surface of ear after 72 hrs relative to control; how it was run: as §1
Rattus norvegicus [4] = test: Antiinflammatory activity in immature rat assessed as inhibition of cantharidin-induced inflammation at 100 ug administered topically to outer surface of ear after 72 hrs relative to control; how it was run: as §1
Rattus norvegicus [5] = test: Antiinflammatory activity in immature rat assessed as inhibition of cantharidin-induced inflammation at 50 ug administered topically to outer surface of ear after 72 hrs relative to control; how it was run: as §1
Rattus norvegicus [6] = test: Antiinflammatory activity in rat assessed as reduction in dry ganuloma tissue surrounding implanted cotton pellet at 20 ug per pellet after 72 hrs relative to control; set-up: scale not given: the % may be the effect or the level left
How it was run: (§2)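 Compound dissolved in ethanol, applied to cotton pellets and dried at room temperature. Two pellets implanted sc per rat, ten rats per dose group. Pellets removed at autopsy 72 h later. Activity read as reduction in dry granuloma tissue around pellets vs control group. Significance by Student's t test or Fieller's theorem.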

Rattus norvegicus [7] = test: Antiinflammatory activity in rat assessed as reduction in dry ganuloma tissue surrounding implanted cotton pellet at 40 ug per pellet after 72 hrs relative to control; set-up: scale not given: the % may be the effect or the level left; how it was run: as §2
Rattus norvegicus [8] = test: Antiinflammatory activity in immature rat assessed as inhibition of cantharidin-induced inflammation at 40 ug administered topically to outer surface of ear after 72 hrs relative to control; how it was run: as §1
Rattus norvegicus [9] = test: Antiinflammatory activity in rat assessed as reduction in dry ganuloma tissue surrounding implanted cotton pellet at 80 ug per pellet after 72 hrs relative to control; set-up: scale not given: the % may be the effect or the level left; how it was run: as §2
Rattus norvegicus [10] = test: Antiinflammatory activity in immature rat assessed as inhibition of cantharidin-induced inflammation at 10 ug administered topically to outer surface of ear after 72 hrs relative to control; how it was run: as §1
Rattus norvegicus [11] = test: Antiinflammatory activity in immature rat assessed as inhibition of cantharidin-induced inflammation at 20 ug administered topically to outer surface of ear after 72 hrs relative to control; how it was run: as §1
Rattus norvegicus [12] = test: Antiinflammatory activity in rat assessed as reduction in dry ganuloma tissue surrounding implanted cotton pellet at 10 ug per pellet after 72 hrs relative to control; set-up: scale not given: the % may be the effect or the level left; how it was run: as §2
Rattus norvegicus [13] = test: Antiinflammatory activity in immature rat assessed as inhibition of cantharidin-induced inflammation at 5 ug administered topically to outer surface of ear after 72 hrs relative to control; how it was run: as §1
Rattus norvegicus [14] = test: Antiinflammatory activity in immature rat assessed as inhibition of cantharidin-induced inflammation at 80 ug administered topically to outer surface of ear after 72 hrs relative to control; how it was run: as §1
Rattus norvegicus [15] = test: Antiinflammatory activity in immature rat assessed as inhibition of cantharidin-induced inflammation at 924 ug administered topically to outer surface of ear after 72 hrs relative to control; how it was run: as §1
Rattus norvegicus [16] = test: Antiinflammatory activity in immature rat assessed as inhibition of cantharidin-induced inflammation at 888 ug administered topically to outer surface of ear after 72 hrs relative to control; how it was run: as §1
Rattus norvegicus [17] = test: Antiinflammatory activity in rat assessed as reduction in dry ganuloma tissue surrounding implanted cotton pellet at 4000 ug per pellet after 72 hrs relative to control; set-up: scale not given: the % may be the effect or the level left; how it was run: as §2
Rattus norvegicus [18] = test: Antiinflammatory activity in rat assessed as reduction in dry ganuloma tissue surrounding implanted cotton pellet at 8000 ug per pellet after 72 hrs relative to control; set-up: scale not given: the % may be the effect or the level left; how it was run: as §2
Rattus norvegicus [19] = test: Antiinflammatory activity in rat assessed as reduction in dry ganuloma tissue surrounding implanted cotton pellet at 2000 ug per pellet after 72 hrs relative to control; set-up: scale not given: the % may be the effect or the level left; how it was run: as §2
Rattus norvegicus [20] = test: Antiinflammatory activity in rat assessed as reduction in dry ganuloma tissue surrounding implanted cotton pellet at 1000 ug per pellet after 72 hrs relative to control; set-up: scale not given: the % may be the effect or the level left; how it was run: as §2

`NCCN[C@@H](c1ccccc1)[C@H](O)c1ccccc1` (racemic) was tested, and the “inhibition (INH)” value (Rattus norvegicus [1]) was 9%, the “inhibition (INH)” value (Rattus norvegicus [2]) was 56% and the “inhibition (INH)” value (Rattus norvegicus [3]) was 88%. The “inhibition (INH)” value (Rattus norvegicus [4]) was 7%.
With `NCCNC(c1ccccc1)C(O)c1ccccc1` (stereo in doubt; 8a) the “inhibition (INH)” value (Rattus norvegicus [1]) was 19%, the “inhibition (INH)” value (Rattus norvegicus [2]) was 51% and the “inhibition (INH)” value (Rattus norvegicus [5]) was 7%. For the same compound, the “inhibition (INH)” value (Rattus norvegicus [3]) was 87% and the “inhibition (INH)” value (Rattus norvegicus [4]) was 1%.
With `Cc1ccc([C@H](O)[C@@H](NCCN)c2ccccc2)cc1` (racemic) the “inhibition (INH)” value (Rattus norvegicus [1]) was 5%, the “inhibition (INH)” value (Rattus norvegicus [2]) was 53% and the “inhibition (INH)” value (Rattus norvegicus [5]) was 12%. For the same compound, the “inhibition (INH)” value (Rattus norvegicus [3]) was 68% and the “inhibition (INH)” value (Rattus norvegicus [4]) was 9%.
With `NCCN[C@@H](c1ccccc1)[C@@H](O)c1ccc(Cl)cc1` (racemic) the “inhibition (INH)” value (Rattus norvegicus [1]) was 35%, the “inhibition (INH)” value (Rattus norvegicus [2]) was 64% and the “inhibition (INH)” value (Rattus norvegicus [5]) was 20%. For the same compound, the “inhibition (INH)” value (Rattus norvegicus [3]) was 90% and the “inhibition (INH)” value (Rattus norvegicus [4]) was 23%.
With `CC(=O)NCCN(C(C)=O)[C@@H](c1ccccc1)[C@@H](OC(C)=O)c1ccccc1` (racemic) the “inhibition (INH)” value (Rattus norvegicus [1]) was 7%, the “inhibition (INH)” value (Rattus norvegicus [2]) was 13% and the “inhibition (INH)” value (Rattus norvegicus [5]) was 6%. The “inhibition (INH)” value (Rattus norvegicus [3]) was 0% and the “inhibition (INH)” value (Rattus norvegicus [4]) was 13%.
With `NCCN[C@@H](c1ccc(Cl)cc1)[C@@H](O)c1ccccc1` (racemic) the “inhibition (INH)” value (Rattus norvegicus [1]) was 12%, the “inhibition (INH)” value (Rattus norvegicus [2]) was 35% and the “inhibition (INH)” value (Rattus norvegicus [5]) was 3%. For the same compound, the “inhibition (INH)” value (Rattus norvegicus [3]) was 89% and the “inhibition (INH)” value (Rattus norvegicus [4]) was 0%.
`C[C@@H]1C[C@H]2[C@@H]3CCC4=CC(=O)C=C[C@]4(C)[C@@]3(F)[C@@H](O)C[C@]2(C)[C@@]1(O)C(=O)CO` [DEXAMETHASONE] was tested, and the Activity (Rattus norvegicus [6]) was 28%, the Activity (Rattus norvegicus [7]) was 34% and the “inhibition (INH)” value (Rattus norvegicus [8]) was 53%. The Activity (Rattus norvegicus [9]) was 49%, the “inhibition (INH)” value (Rattus norvegicus [10]) was 25% and the “inhibition (INH)” value (Rattus norvegicus [11]) was 30%. The Activity (Rattus norvegicus [12]) was 16%, the “inhibition (INH)” value (Rattus norvegicus [13]) was 17% and the “inhibition (INH)” value (Rattus norvegicus [14]) was 76%.
`CC1(C(=O)O)C2CCC(O2)C1(C)C(=O)NCCNC(c1ccccc1)C(O)c1ccccc1` (stereo not drawn) was tested, and the “inhibition (INH)” value (Rattus norvegicus [15]) was 67%.
For `O[C@@H](c1ccccc1)[C@@H](NCCN[C@@H](c1ccccc1)[C@@H](O)c1ccccc1)c1ccccc1`, the “inhibition (INH)” value (Rattus norvegicus [1]) was 17%, the “inhibition (INH)” value (Rattus norvegicus [2]) was 5% and the “inhibition (INH)” value (Rattus norvegicus [5]) was 14%. The “inhibition (INH)” value (Rattus norvegicus [3]) was 0% and the “inhibition (INH)” value (Rattus norvegicus [4]) was 0%.
For `CN(C)CCCN[C@@H](c1ccccc1)[C@@H](O)c1ccccc1` (racemic), the “inhibition (INH)” value (Rattus norvegicus [1]) was 16%, the “inhibition (INH)” value (Rattus norvegicus [2]) was 9% and the “inhibition (INH)” value (Rattus norvegicus [5]) was 9%. For the same compound, the “inhibition (INH)” value (Rattus norvegicus [3]) was 32% and the “inhibition (INH)” value (Rattus norvegicus [4]) was 0%.
In the case of `CC(=O)NCCN(C(C)=O)[C@@H](c1ccccc1)[C@@H](O)c1ccccc1` (racemic), the “inhibition (INH)” value (Rattus norvegicus [1]) was 9%, the “inhibition (INH)” value (Rattus norvegicus [2]) was 0% and the “inhibition (INH)” value (Rattus norvegicus [5]) was 0%. For the same compound, the “inhibition (INH)” value (Rattus norvegicus [3]) was 40% and the “inhibition (INH)” value (Rattus norvegicus [4]) was 11%.
`NCCCCN[C@@H](c1ccccc1)[C@@H](O)c1ccccc1` (racemic) was tested, and the “inhibition (INH)” value (Rattus norvegicus [1]) was 37%, the “inhibition (INH)” value (Rattus norvegicus [2]) was 54% and the “inhibition (INH)” value (Rattus norvegicus [5]) was 10%. The “inhibition (INH)” value (Rattus norvegicus [3]) was 87% and the “inhibition (INH)” value (Rattus norvegicus [4]) was 5%.
With `NCCNC(c1ccccc1)C(O)c1ccccc1` (single isomer, unassigned; (+)) the “inhibition (INH)” value (Rattus norvegicus [1]) was 0%, the “inhibition (INH)” value (Rattus norvegicus [2]) was 29% and the “inhibition (INH)” value (Rattus norvegicus [3]) was 96%. For the same compound, the “inhibition (INH)” value (Rattus norvegicus [4]) was 2%.
With `NCCCN[C@@H](c1ccccc1)[C@@H](O)c1ccccc1` (racemic) the “inhibition (INH)” value (Rattus norvegicus [1]) was 21%, the “inhibition (INH)” value (Rattus norvegicus [2]) was 29% and the “inhibition (INH)” value (Rattus norvegicus [5]) was 0%. The “inhibition (INH)” value (Rattus norvegicus [3]) was 51% and the “inhibition (INH)” value (Rattus norvegicus [4]) was 8%.
With `NCCN[C@@H](c1ccc(Cl)cc1)[C@@H](O)c1ccc(Cl)cc1` (racemic) the “inhibition (INH)” value (Rattus norvegicus [1]) was 16%, the “inhibition (INH)” value (Rattus norvegicus [2]) was 15% and the “inhibition (INH)” value (Rattus norvegicus [5]) was 16%. The “inhibition (INH)” value (Rattus norvegicus [3]) was 17% and the “inhibition (INH)” value (Rattus norvegicus [4]) was 10%.
In the case of `CC(C)=NCCN[C@@H](c1ccccc1)[C@@H](O)c1ccccc1` (relative stereo), the “inhibition (INH)” value (Rattus norvegicus [1]) was 10%, the “inhibition (INH)” value (Rattus norvegicus [2]) was 59% and the “inhibition (INH)” value (Rattus norvegicus [5]) was 14%. The “inhibition (INH)” value (Rattus norvegicus [3]) was 87% and the “inhibition (INH)” value (Rattus norvegicus [4]) was 13%.
In the case of `CN(CCN)[C@@H](c1ccccc1)[C@@H](O)c1ccccc1` (racemic), the “inhibition (INH)” value (Rattus norvegicus [1]) was 1%, the “inhibition (INH)” value (Rattus norvegicus [2]) was 11% and the “inhibition (INH)” value (Rattus norvegicus [5]) was 0%. The “inhibition (INH)” value (Rattus norvegicus [3]) was 41% and the “inhibition (INH)” value (Rattus norvegicus [4]) was 8%.
With `CNCCN[C@@H](c1ccccc1)[C@@H](O)c1ccccc1` (racemic) the “inhibition (INH)” value (Rattus norvegicus [1]) was 20%, the “inhibition (INH)” value (Rattus norvegicus [2]) was 6% and the “inhibition (INH)” value (Rattus norvegicus [5]) was 15%. The “inhibition (INH)” value (Rattus norvegicus [3]) was 26% and the “inhibition (INH)” value (Rattus norvegicus [4]) was 20%.
With `CC12C(=O)N(CCNC(c3ccccc3)C(O)c3ccccc3)C(=O)C1(C)C1CCC2O1` (stereo not drawn) the “inhibition (INH)” value (Rattus norvegicus [16]) was 0%.
For `NCCN[C@@H](c1ccccc1)[C@@H](O)c1ccccc1` (racemic), the Activity (Rattus norvegicus [17]) was 44%, the Activity (Rattus norvegicus [18]) was 49% and the “inhibition (INH)” value (Rattus norvegicus [1]) was 46%. The Activity (Rattus norvegicus [19]) was 28%, the “inhibition (INH)” value (Rattus norvegicus [2]) was 72% and the “inhibition (INH)” value (Rattus norvegicus [5]) was 19%. For the same compound, the “inhibition (INH)” value (Rattus norvegicus [3]) was 88%, the Activity (Rattus norvegicus [20]) was 19% and the “inhibition (INH)” value (Rattus norvegicus [4]) was 19%.
In the case of `CC(=O)NCCN[C@@H](c1ccccc1)[C@@H](O)c1ccccc1` (racemic), the “inhibition (INH)” value (Rattus norvegicus [1]) was 0%, the “inhibition (INH)” value (Rattus norvegicus [2]) was 3% and the “inhibition (INH)” value (Rattus norvegicus [5]) was 0%. For the same compound, the “inhibition (INH)” value (Rattus norvegicus [3]) was 5% and the “inhibition (INH)” value (Rattus norvegicus [4]) was 3%.
`CN(C)CCN[C@@H](c1ccccc1)[C@@H](O)c1ccccc1` (racemic) was tested, and the “inhibition (INH)” value (Rattus norvegicus [1]) was 8%, the “inhibition (INH)” value (Rattus norvegicus [2]) was 0% and the “inhibition (INH)” value (Rattus norvegicus [5]) was 0%. The “inhibition (INH)” value (Rattus norvegicus [3]) was 0% and the “inhibition (INH)” value (Rattus norvegicus [4]) was 0%.
